Tests used:
[1] = target: CYP3A4 (Homo sapiens, UniProt P08684); assay: Inhibition of human CYP3A4 at 10 uM; format: ADME
In short: (§1)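 Inhibition of human CYP isoforms was measured with the compound tested at 10 µM.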

[2] = AUC (0 to 24 hrs) in Sprague-Dawley rat at 10 mg/kg, ip; format: ADME, organism-based; set-up: dose 10 mg/kg, time < 24 hr, route intraperitoneal; conditions: in vivo
In short: (§2)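 Fasted male Sprague–Dawley rats (~250 g) received a single dose of compound dissolved in water and adjusted to pH 7–7.5 with NaOH, given iv, by oral gavage or ip. Serial blood samples (11–12 per rat) were drawn from a jugular vein catheter into EDTA and kept frozen. Plasma was mixed with methanol:water (1:1) containing an analogue internal standard for analysis. Mean plasma parameters are reported.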

[3] = Drug level in Sprague-Dawley rat cerebrospinal fluid at 10 mg/kg, ip after 0.5 hrs; format: ADME, organism-based; conditions: read-out: Drug uptake
In short: (§3)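 Male Sprague–Dawley rats received single ip doses of 1, 3 or 10 mg/kg. Cerebrospinal fluid and plasma levels were determined at 0.5, 1 and 4 h. Mean csf concentration (nM ± SEM) is reported.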

[4] = Half life in Sprague-Dawley rat at 1 mg/kg, ip; format: ADME, organism-based; conditions: in vivo; in short: as §2
[5] = Drug level in Sprague-Dawley rat cerebrospinal fluid at 3 mg/kg, ip after 4 hrs; format: ADME, organism-based; conditions: read-out: Drug uptake; in short: as §3
[6] = tested on: Rattus norvegicus; assay: Antipsychosis activity in ip dosed Sprague-Dawley rat assessed as reduction of […] in horizontal ambulations administered 30 mins before PCP challenge measured after 60 mins; format: functional
[7] = Half life in Sprague-Dawley rat at 3 mg/kg, ip; format: ADME, organism-based; conditions: in vivo; in short: as §2
[8] = target: CYP2C9 (Homo sapiens, UniProt P11712); assay: Inhibition of human CYP2C9 at 10 uM; format: ADME; in short: as §1
[9] = tested on: Rattus norvegicus; assay: Toxicity in Sprague-Dawley rat assessed as impairment of neuromuscular coordination at 10 mg/kg, ip after 2 to 3 hrs by rotarod test; format: organism-based; conditions: in vivo
[10] = target: Metabotropic glutamate receptor 4 (Homo sapiens, UniProt Q14833); assay: Agonist activity at human recombinant mGlu4 receptor expressed in AV12 cells assessed as stimulation of Ca2+ mobilization after 1 hr by FLIPR assay; format: functional, cell-based
[11] = tested on: Rattus norvegicus; assay: Toxicity in Sprague-Dawley rat assessed as impairment of neuromuscular coordination at 10 mg/kg, ip after 1 hr by rotarod test; format: organism-based; conditions: in vivo
[12] = Bioavailability in Sprague-Dawley rat at 10 mg/kg, ip; format: ADME, organism-based; conditions: in vivo; in short: as §2
[13] = target: Metabotropic glutamate receptor 3 (Homo sapiens, UniProt Q14832, D279E); assay: Agonist activity at human recombinant mGlu3 receptor D279E mutant expressed in AV12 cells assessed as stimulation of Ca2+ mobilization after 1 hr by FLIPR assay; format: functional, cell-based
[14] = target: Metabotropic glutamate receptor 7 (Homo sapiens, UniProt Q14831); assay: Agonist activity at human recombinant mGlu7 receptor expressed in AV12 cells assessed as stimulation of Ca2+ mobilization after 1 hr by FLIPR assay; format: functional, cell-based
[15] = Bioavailability in Sprague-Dawley rat at 3 mg/kg, ip; format: ADME, organism-based; conditions: in vivo; in short: as §2
[16] = Half life in Sprague-Dawley rat at 10 mg/kg, ip; format: ADME, organism-based; conditions: in vivo; in short: as §2
[17] = target: T1, Metabotropic glutamate receptor 2 (Homo sapiens, UniProt Q14416); assay: Agonist activity at human recombinant mGlu2 receptor expressed in AV12 cells assessed as stimulation of Ca2+ mobilization after 1 hr by FLIPR assay; format: functional, cell-based
[18] = Solubility of the compound in DMSO at 20 uM; format: physicochemical
[19] = target: Metabotropic glutamate receptor 3 (Homo sapiens, UniProt Q14832); assay: Antagonist activity at human recombinant mGlu3 receptor expressed in AV12 cells assessed as inhibition of glutamate-stimulated Ca2+ mobilization after 1.5 hrs by FLIPR assay; format: functional, cell-based
[20] = Tmax in Sprague-Dawley rat at 3 mg/kg, ip; format: ADME, organism-based; conditions: in vivo
In short: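 Compound dissolved in water, pH adjusted to 7–7.5 with NaOH; single dose to fasted male Sprague–Dawley rats (~250 g) by oral gavage, intravenous or intraperitoneal route. Serial blood (11–12 samples per rat) from jugular vein catheter into EDTA tubes, centrifuged, frozen; 25 µL plasma mixed with methanol:water (1:1) containing analogue internal standard.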

[21] = target: Metabotropic glutamate receptor 3 (Homo sapiens, UniProt Q14832, Q306L); assay: Agonist activity at human recombinant mGlu3 receptor Q306L mutant expressed in AV12 cells assessed as stimulation of Ca2+ mobilization after 1 hr by FLIPR assay; format: functional, cell-based
[22] = Half life in Sprague-Dawley rat at 5 mg/kg, po; format: ADME, organism-based; conditions: in vivo; in short: as §2
[23] = target: T2, Metabotropic glutamate receptor 8 (Homo sapiens, UniProt O00222); assay: Agonist activity at human recombinant mGlu8 receptor expressed in AV12 cells assessed as stimulation of Ca2+ mobilization after 1.5 hrs by FLIPR assay; format: functional, cell-based
[24] = target: Metabotropic glutamate receptor 1 (Homo sapiens, UniProt Q13255); assay: Agonist activity at human recombinant mGlu1 receptor expressed in AV12 cells assessed as stimulation of Ca2+ mobilization after 1 hr by FLIPR assay; format: functional, cell-based
[25] = Metabolic stability of the compound in mouse hepatocytes assessed as loss of compound at 2 uM; format: ADME, cell-based, Hepatocyte; conditions: read-out: Drug degradation
In short: (§4)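 Hepatocytes from mouse, rat, dog and human; compound tested at 2 µM; percent loss of parent compound measured.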

[26] = target: T1, Metabotropic glutamate receptor 2; assay: Displacement of [3H]-459477 from human recombinant mGlu2 receptor expressed in AV12 cells after 90 mins by liquid scintillation counting; format: cell-based
[27] = Fraction unbound in human plasma; format: ADME, cell-free
[28] = Metabolic stability of the compound in human hepatocytes assessed as loss of compound at 2 uM; format: ADME, cell-based, Hepatocyte; conditions: read-out: Drug degradation; in short: as §4
[29] = Drug level in Sprague-Dawley rat cerebrospinal fluid at 10 mg/kg, ip after 1 hr; format: ADME, organism-based; conditions: read-out: Drug uptake; in short: as §3
[30] = Plasma concentration in Sprague-Dawley rat at 10 mg/kg, ip after 4 hrs; format: ADME, organism-based
In short: (§5)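 Separate experiment: single ip doses of 1, 3 and 10 mg/kg to rats, compound in water adjusted to pH 7–7.5 with NaOH; plasma (with csf) sampled at 0.5, 1 and 4 h; mean plasma concentrations ± SEM reported.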

[31] = Plasma concentration in Sprague-Dawley rat at 10 mg/kg, ip after 1 hr; format: ADME, organism-based; in short: as §5
[32] = Clearance in Sprague-Dawley rat at 1 mg/kg, iv; format: ADME, organism-based; conditions: in vivo; in short: as §2
[33] = target: Metabotropic glutamate receptor 2 (Homo sapiens, UniProt Q14416, E273D/L300Q); assay: Agonist activity at human recombinant mGlu2 receptor E273D and L300Q mutant expressed in AV12 cells assessed as stimulation of Ca2+ mobilization after 1 hr by FLIPR assay; format: functional, cell-based
[34] = target: Metabotropic glutamate receptor 2 (Homo sapiens, UniProt Q14416, L300Q); assay: Agonist activity at human recombinant mGlu2 receptor L300Q mutant expressed in AV12 cells assessed as stimulation of Ca2+ mobilization after 1 hr by FLIPR assay; format: functional, cell-based
[35] = Plasma concentration in Sprague-Dawley rat at 3 mg/kg, ip after 0.5 hrs; format: ADME, organism-based; in short: as §5
[36] = Bioavailability in Sprague-Dawley rat at 1 mg/kg, ip; format: ADME, organism-based; conditions: in vivo; in short: as §2
[37] = target: T2, Metabotropic glutamate receptor 8; assay: Antagonist activity at human recombinant mGlu8 receptor expressed in AV12 cells assessed as inhibition of glutamate-stimulated Ca2+ mobilization after 1 hr by FLIPR assay; format: functional, cell-based

T2 sequence (O00222 whole entry): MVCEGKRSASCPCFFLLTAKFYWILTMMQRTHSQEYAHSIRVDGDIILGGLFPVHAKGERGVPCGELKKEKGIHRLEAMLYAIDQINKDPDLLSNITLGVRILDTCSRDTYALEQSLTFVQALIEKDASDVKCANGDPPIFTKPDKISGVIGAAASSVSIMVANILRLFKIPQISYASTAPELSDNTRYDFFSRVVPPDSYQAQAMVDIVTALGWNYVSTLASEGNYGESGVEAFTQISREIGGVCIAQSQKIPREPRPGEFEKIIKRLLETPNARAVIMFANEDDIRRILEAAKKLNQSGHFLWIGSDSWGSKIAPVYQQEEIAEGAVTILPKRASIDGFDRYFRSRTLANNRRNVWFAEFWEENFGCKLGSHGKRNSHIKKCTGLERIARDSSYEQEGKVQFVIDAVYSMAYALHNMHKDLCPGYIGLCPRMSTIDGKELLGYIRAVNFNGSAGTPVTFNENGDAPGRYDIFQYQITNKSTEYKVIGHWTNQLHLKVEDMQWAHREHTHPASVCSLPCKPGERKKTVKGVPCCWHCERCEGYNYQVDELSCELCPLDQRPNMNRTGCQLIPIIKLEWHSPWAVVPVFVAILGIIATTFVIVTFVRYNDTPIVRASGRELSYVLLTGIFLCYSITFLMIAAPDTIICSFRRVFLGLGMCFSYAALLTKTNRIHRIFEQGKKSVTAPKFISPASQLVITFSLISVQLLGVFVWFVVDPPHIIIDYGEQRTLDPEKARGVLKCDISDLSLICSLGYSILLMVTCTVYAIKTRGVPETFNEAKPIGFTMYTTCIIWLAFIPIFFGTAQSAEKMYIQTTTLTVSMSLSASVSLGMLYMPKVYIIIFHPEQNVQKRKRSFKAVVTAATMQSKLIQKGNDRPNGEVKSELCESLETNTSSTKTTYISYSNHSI
T1 sequence (Q14416 whole entry): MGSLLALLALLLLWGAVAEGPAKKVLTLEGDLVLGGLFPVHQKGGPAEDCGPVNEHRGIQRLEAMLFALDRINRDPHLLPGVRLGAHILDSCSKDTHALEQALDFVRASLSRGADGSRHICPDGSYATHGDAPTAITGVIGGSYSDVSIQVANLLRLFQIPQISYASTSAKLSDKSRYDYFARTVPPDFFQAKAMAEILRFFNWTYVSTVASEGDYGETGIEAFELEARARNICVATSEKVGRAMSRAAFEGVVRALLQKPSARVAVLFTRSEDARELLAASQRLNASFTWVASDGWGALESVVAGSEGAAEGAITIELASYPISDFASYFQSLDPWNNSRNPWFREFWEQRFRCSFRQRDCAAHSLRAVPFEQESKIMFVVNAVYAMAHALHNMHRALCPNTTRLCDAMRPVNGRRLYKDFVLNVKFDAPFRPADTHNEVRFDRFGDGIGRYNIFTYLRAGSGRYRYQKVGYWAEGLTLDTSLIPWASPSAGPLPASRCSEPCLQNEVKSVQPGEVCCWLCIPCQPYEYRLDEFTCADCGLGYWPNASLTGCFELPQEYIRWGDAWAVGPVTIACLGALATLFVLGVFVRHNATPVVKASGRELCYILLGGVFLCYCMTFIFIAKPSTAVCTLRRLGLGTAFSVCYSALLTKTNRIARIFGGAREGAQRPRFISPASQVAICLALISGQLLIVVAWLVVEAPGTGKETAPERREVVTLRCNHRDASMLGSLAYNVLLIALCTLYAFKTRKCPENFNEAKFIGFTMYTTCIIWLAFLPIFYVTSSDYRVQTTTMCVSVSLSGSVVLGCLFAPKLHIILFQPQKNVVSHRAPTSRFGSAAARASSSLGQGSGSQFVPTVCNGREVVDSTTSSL
Metabotropic glutamate receptor 1, sequence (Q13255 whole entry): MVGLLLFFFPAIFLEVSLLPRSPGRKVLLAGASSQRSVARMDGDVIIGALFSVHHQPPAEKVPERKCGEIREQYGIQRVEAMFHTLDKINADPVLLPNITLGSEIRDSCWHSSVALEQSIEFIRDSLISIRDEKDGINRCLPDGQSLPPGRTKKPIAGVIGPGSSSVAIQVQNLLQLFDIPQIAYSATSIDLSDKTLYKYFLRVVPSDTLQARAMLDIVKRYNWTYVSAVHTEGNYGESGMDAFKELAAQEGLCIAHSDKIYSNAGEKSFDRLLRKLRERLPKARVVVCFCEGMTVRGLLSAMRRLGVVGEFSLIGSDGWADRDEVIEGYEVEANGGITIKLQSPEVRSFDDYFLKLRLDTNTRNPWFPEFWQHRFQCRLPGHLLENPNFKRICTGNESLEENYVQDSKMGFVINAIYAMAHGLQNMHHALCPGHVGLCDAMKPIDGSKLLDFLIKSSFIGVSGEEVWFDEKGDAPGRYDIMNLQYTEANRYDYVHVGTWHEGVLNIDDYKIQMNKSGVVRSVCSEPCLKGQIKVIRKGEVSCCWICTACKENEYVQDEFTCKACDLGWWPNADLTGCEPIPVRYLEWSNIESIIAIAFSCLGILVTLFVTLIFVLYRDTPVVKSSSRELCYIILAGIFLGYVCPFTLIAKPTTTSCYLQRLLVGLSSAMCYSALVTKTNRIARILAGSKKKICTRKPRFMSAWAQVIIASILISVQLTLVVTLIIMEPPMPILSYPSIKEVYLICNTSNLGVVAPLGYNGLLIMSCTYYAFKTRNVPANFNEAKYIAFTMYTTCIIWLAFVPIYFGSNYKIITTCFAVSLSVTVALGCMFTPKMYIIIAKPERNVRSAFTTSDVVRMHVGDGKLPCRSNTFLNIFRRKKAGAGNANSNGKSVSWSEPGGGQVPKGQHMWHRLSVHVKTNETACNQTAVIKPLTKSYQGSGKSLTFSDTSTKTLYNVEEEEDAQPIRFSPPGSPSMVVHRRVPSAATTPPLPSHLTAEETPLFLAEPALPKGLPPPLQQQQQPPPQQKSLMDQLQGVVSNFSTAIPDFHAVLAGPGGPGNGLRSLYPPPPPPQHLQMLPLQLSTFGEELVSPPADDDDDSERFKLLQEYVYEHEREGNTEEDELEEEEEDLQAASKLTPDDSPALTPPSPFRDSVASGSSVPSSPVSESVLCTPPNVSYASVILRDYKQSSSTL
Metabotropic glutamate receptor 3 (Homo sapiens, UniProt Q14832, Q306L), sequence (Q14832 23-879 Q306L limits assumed): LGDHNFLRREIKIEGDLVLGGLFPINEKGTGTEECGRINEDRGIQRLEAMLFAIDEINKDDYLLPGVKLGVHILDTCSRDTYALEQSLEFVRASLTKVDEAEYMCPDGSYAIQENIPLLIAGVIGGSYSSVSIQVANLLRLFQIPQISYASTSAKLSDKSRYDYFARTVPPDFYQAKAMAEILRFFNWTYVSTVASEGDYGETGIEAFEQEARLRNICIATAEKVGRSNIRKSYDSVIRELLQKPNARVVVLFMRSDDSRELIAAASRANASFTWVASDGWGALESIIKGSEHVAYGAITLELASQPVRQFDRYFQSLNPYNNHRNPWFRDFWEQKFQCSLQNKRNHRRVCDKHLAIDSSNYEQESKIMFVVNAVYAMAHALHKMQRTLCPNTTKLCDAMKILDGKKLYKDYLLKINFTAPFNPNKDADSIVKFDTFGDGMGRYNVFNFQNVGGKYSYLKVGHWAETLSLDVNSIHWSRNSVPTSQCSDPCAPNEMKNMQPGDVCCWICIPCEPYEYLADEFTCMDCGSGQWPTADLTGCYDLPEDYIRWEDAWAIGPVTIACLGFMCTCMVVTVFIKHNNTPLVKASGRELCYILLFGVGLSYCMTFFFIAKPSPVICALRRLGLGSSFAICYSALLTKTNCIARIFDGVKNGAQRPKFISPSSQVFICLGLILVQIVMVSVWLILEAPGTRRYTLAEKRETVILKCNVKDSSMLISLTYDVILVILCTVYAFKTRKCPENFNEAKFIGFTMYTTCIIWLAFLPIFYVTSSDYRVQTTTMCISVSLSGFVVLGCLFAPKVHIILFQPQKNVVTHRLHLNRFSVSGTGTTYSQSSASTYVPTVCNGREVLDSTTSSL
Metabotropic glutamate receptor 2 (Homo sapiens, UniProt Q14416, E273D/L300Q), sequence (Q14416 19-872 E273D/L300Q limits assumed): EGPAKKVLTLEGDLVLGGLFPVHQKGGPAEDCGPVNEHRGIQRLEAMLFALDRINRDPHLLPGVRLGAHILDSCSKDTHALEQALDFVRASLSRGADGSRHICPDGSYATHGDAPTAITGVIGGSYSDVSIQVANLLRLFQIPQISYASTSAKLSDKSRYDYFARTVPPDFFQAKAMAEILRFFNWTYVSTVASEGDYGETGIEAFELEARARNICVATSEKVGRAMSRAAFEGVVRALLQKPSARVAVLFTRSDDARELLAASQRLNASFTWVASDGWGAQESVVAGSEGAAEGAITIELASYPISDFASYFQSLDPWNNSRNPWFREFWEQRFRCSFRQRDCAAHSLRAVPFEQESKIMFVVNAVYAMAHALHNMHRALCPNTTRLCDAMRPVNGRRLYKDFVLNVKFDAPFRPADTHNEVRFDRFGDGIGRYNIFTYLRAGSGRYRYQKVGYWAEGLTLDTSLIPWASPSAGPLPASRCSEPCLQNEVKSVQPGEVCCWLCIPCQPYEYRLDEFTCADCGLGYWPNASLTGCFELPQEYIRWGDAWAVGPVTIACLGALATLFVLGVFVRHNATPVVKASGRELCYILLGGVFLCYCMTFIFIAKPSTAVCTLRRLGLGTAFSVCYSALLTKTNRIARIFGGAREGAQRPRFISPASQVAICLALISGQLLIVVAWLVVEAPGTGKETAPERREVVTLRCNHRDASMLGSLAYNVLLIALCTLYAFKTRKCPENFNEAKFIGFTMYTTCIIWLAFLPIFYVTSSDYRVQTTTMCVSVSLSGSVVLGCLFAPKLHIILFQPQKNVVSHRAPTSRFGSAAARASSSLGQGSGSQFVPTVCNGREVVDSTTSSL
Metabotropic glutamate receptor 3 (Homo sapiens, UniProt Q14832, D279E), sequence (Q14832 23-879 D279E limits assumed): as the sequence (Q14832 23-879 Q306L limits assumed) above, with D257E, L284Q counted along it
Metabotropic glutamate receptor 2 (Homo sapiens, UniProt Q14416, L300Q), sequence (Q14416 19-872 L300Q limits assumed): as the sequence (Q14416 19-872 E273D/L300Q limits assumed) above, with D255E counted along it

inhibition at 10 µM [1]: < 10% | AUC(0-t) at 24 h [2]: 43.1 µM·h | concentration at 0.5 h [3]: 235 nM | half-life [4]: 1.2 h | concentration at 4 h [5]: 27.5 nM | half-life [7]: 3.2 h | inhibition at 10 µM [8]: < 10% | EC50 [10]: > 25 µM | bioavailability [12]: 88% | EC50 [13]: 2.18 µM | EC50 [14]: > 25 µM | bioavailability [15]: 73% | half-life [16]: 5.2 h | EC50 [17]: 0.0211 µM | solubility at 20 µM [18]: > 10 mM | IC50 [19]: 25.2 µM | Tmax [20]: 0.33 h | EC50 [21]: 2.83 µM | half-life [22]: 3.7 h | EC50 [23]: > 25 µM | EC50 [24]: > 25 µM | metabolised at 2 µM [25]: < 10% | Ki [26]: 0.144 µM | fraction unbound [27]: > 0.98 | metabolised at 2 µM [28]: < 10% | concentration at 1 h [29]: 272 nM | concentration at 4 h [30]: 3020 nM | concentration at 1 h [31]: 23600 nM | clearance [32]: 12.3 mL/min/kg | EC50 [33]: 0.0482 µM | EC50 [34]: 0.0221 µM | concentration at 0.5 h [35]: 10100 nM | bioavailability [36]: 122% | IC50 [37]: > 12.5 µM
Structure (SMILES): N[C@@]1(C(=O)O)C[C@@H](Sc2nc[nH]n2)[C@H]2[C@H](C(=O)O)[C@H]21
ED50 [6]: 1.2 mg/kg | Activity [9]: Non-toxic | Activity [11]: Toxic

From ChEMBL document CHEMBL3616378 (J Med Chem, 2015)
